This is one part of a sample in which hits are shown more often than they occur.
UPR CHOP act = activators of apoptotic CHOP UPR arm, primary screen, cell-based, CHO-CHOP luciferase reporter, luminescence, uHTS | hit rate 0.34% among 330,000 | UPR activation; percent of tunicamycin response over DMSO baseline | activation, % at 10 µM;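 active = at 10 µM dose, activation of 40% or more, normalized to positive control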;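 note: 100% = tunicamycin at 10 µg/mL and 0% = DMSO alone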
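Material: CHO-CHOP cells, stable luciferase reporter of PERK-eIF2a-CHOP signalling; quantity: 500 reporter cells seeded per well; buffer or medium: F12 medium containing 10% fetal bovine serum; compound: one dose, 10 µM in 0.5% DMSO; incubation: 6 h compound treatment, 37 °C; measured by: Steady-Glo luciferase luminescence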
UPR XBP1 act = activators of adaptive XBP1 UPR arm, primary screen, cell-based, CHO-XBP1 luciferase reporter, luminescence, uHTS | activation, % at 20 µM | IRE1-XBP1 UPR activation; percent of tunicamycin response, DMSO as zero | hit rate 0.33% among 330,000;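 active = versus positive control, 20 µM dose yields 30% or more activation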;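 note: 100% = tunicamycin at 10 µg/mL and 0% = DMSO only wells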
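Test system: CHO-XBP1 luciferase reporter cells | Buffer or medium: Serum-containing F12 medium, 10% FBS | Schedule: 6 h compound exposure at 37 °C, 5% CO2 | Detection: Steady-Glo luciferase glow luminescence, 10 min after reagent addition | Read-out basis: Activation, % of tunicamycin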
CHOP inhibitor = inhibitors of CHOP promoter induction, primary screen, cell-based, unfolded protein response, luciferase reporter | CHO-K1 CHOP-promoter luciferase, tunicamycin-induced, 15-18 h | inhibition, % at 10 µM | hit rate 3.8% among 220,000;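 active = compounds that reduced the stress-induced luciferase reporter signal by more than about 70% of percent inhibition, limit read from the data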;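 note: 0% = tunicamycin plus vehicle and 100% = wells without tunicamycin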
697 NFkB inh = inhibitors of PMA/ionomycin-induced NF-kB reporter, 697 cells, primary screen, B-cell NF-kB inhibitor project, cell-based, luminescence, uHTS. 697 B-cell NF-kB luciferase reporter, 16 h. inhibition, % at 4 µM. hit rate 0.33% among 330,000; in the data active = inhibition above about 35%
Jurkat NFkB inh = inhibitors of induced NF-kB luciferase reporter, primary screen, TCR NF-kB activation inhibitor project, cell-based, luminescence, uHTS; Jurkat, PMA/ionomycin-induced NF-kB luciferase reporter; inhibition, % at 4 µM; hit rate 0.53% among 330,000; AID 435003, 2010; in the data active = inhibition above about 50%
Jurkat NFkB conf = PMA/ionomycin-induced NF-kB reporter inhibitors, Jurkat retest, confirmation, T-cell NF-kB inhibitor project, cell-based, luminescence, single concentration | shares compounds with Jurkat NFkB inh | Jurkat NF-kB luciferase, 16 h | inhibition, % at 4 µM | hit rate 27% among 2,700 | AID 435020, 2010;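 active = inhibition reaching about 45% at 4 µM in either replicate, limit read from the data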;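 note: plate controls were PMA/ionomycin stimulated DMSO wells for no effect and unstimulated DMSO wells for full effect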
Numbers without * were called inactive; · = no result given.

SMILES | UPR CHOP act | UPR XBP1 act | CHOP inhibitor | 697 NFkB inh | Jurkat NFkB inh | Jurkat NFkB conf
COc1ccc(C(=O)Nc2ccc3c(c2)C(=O)c2ccccc2C3=O)cc1OC | 3.2 | 1.8 | 2.7 | 0.6 | -13.2 | ·
COc1cccc(C2=NOC(C(=O)NCc3ccc(F)cc3)C2)c1 (configuration not stated) | -0.6 | -0.9 | -10.9 | -8.8 | -4.0 | ·
CCOC(=O)c1ccc2nc(Nc3nc4ccc(F)cc4s3)sc2c1 | -9.5 | -9.3 | 89.7* | 10.3 | 55.6* | 84.5*
O=c1c2ccccc2nc2sc(Nc3ccc(F)cc3)nn12 | 3.4 | 0.4 | · | -154.0 | -157.4 | -41.5
C=CCC(=O)NC1CCCc2c1cnn2-c1cc(F)cc(F)c1 (configuration not stated) | -1.7 | -3.8 | · | 9.7 | 1.3 | ·
CCCCNC(=S)N(C)/N=C/c1c(F)c(F)c(F)c(F)c1F | -0.9 | -0.6 | 21.9 | 1.5 | 0.9 | ·
Cc1ccc(NC(=O)c2cc(-c3ccco3)on2)cc1C | 4.9 | 0.5 | -30.6 | -22.5 | -82.7 | ·
c1ccc(Nc2nc(N3CCCC3)nc(N3CCOCC3)n2)cc1 | -2.7 | 1.8 | · | 17.2 | 4.7 | ·
CCOc1ccc(/C=N/NC(=O)Cc2ccccc2)cc1CN1CC2CC(C1)c1cccc(=O)n1C2 (configuration not stated) | 2.0 | 0.5 | · | 7.9 | 3.1 | ·
O=C(/C=C/c1ccc(NC(=O)c2ccccc2-c2ccccc2C(=O)O)cc1)c1ccccc1 | 2.0 | -1.3 | · | -22.2 | -11.6 | ·
COc1ccc(C[C@H](N)C(=O)N[C@H]2[C@@H](O)[C@H](n3cnc4c(N(C)C)ncnc43)O[C@@H]2CO)cc1 | 34.9 | 26.4 | · | -4.9 | 100.2* | 88.0*
Cc1cc(-c2csc(Nc3ccccn3)n2)ccc1F | 2.7 | 1.1 | · | -237.3 | -158.0 | -81.4
COC(=O)c1c(-c2cccc3ccccc23)csc1NC(=O)Cc1ccc(OC)c(OC)c1 | 3.7 | -0.5 | 73.4* | -4.5 | 53.1* | 25.2
Cc1n[nH]c(=O)c2c(NC(=O)CSc3nc4ccccc4c(=O)n3CCCOC(C)C)oc(C)c12 | 1.5 | -0.3 | · | 17.3 | 1.7 | ·
Clc1ccc2c(N/N=C/c3cccnc3)ccnc2c1 | -0.3 | 1.9 | -0.7 | -1.6 | -37.8 | ·
CCC(=O)Nc1sc2c(c1C(N)=O)CCC2 | -0.5 | -0.2 | 25.1 | 4.6 | -20.5 | ·
Cc1ccccc1N=Nc1c(C)[nH]n(-c2ccccc2)c1=O | · | · | 15.2 | · | · | ·
NC(=O)C1CCN(C(=O)c2ccc(NS(=O)(=O)c3ccc(F)c(F)c3)cc2)CC1 | -1.2 | 3.4 | · | 9.3 | 4.5 | ·
CN1CCN(c2cc(=O)n(C3CCCCC3)c(=O)[nH]2)CC1 | 0.6 | 1.5 | 8.6 | -9.0 | 0.3 | ·
CCOC(=O)C1=C(C)NC(SC)=C(C#N)C1CC(C)C (configuration not stated) | -1.5 | -0.8 | 10.2 | -66.2 | 57.1* | 17.1
CC(=O)Nc1ccc(S(=O)(=O)N2c3ccc(F)cc3CCC2C)cc1 (configuration not stated) | 1.4 | 3.1 | · | -20.6 | 56.5* | 42.0
O=C(NNC(=O)c1cc(Br)c(Br)s1)c1csc(N2CCOCC2)n1 | 1.8 | -2.0 | · | 25.5 | 8.5 | ·
N/C(=N\c1nc2ccccc2o1)NC(=O)c1ccccc1NC(=O)c1ccccc1 | 0.1 | 4.7 | 37.6 | -12.2 | -3.9 | ·
O=C1COc2ccc(C(=O)COC(=O)c3cc(S(=O)(=O)N4CCOCC4)ccc3F)cc2N1 | 4.7 | -4.0 | · | -8.6 | 2.5 | ·
COc1cccc(NC(=O)c2ccc3c(c2)CCCC3)c1 | 2.9 | -1.3 | · | -20.9 | -153.5 | -118.3
SMILES | UPR CHOP act | UPR XBP1 act | CHOP inhibitor | 697 NFkB inh | Jurkat NFkB inh | Jurkat NFkB conf
Cc1ccc(N2CC(C)Cn3c2nc2c3c(=O)[nH]c(=O)n2C)cc1C (configuration not stated) | -1.4 | 4.3 | · | -25.0 | -5.6 | ·
Cc1cccn2cc(-c3ccc(F)cc3)nc12 | -1.5 | 0.1 | -6.2 | -198.0 | -167.1 | -92.8
CN(C)c1ccc2c(c1)OC(N)=C(C#N)C2c1cccc(F)c1 (configuration not stated) | -1.0 | 7.8 | · | -101.5 | 76.9* | 55.4*
Cc1ccc(N2CC(C(=O)N/N=C/c3c(F)cccc3Cl)CC2=O)cc1 (configuration not stated) | 0.6 | -1.0 | · | 23.6 | -10.2 | ·
CC1CCN(C(=O)CN2C(=O)NC(C)(c3ccc4ccccc4c3)C2=O)CC1 (configuration not stated) | 0.4 | 2.6 | · | 10.7 | 59.5* | 35.0
O=C(O)CC/C(=C\c1cc([N+](=O)[O-])ccc1Cl)c1nc2ccccc2s1 | · | · | 10.8 | · | · | ·
CC(OC(=O)/C=C/c1ccc2ccccc2n1)C(=O)Nc1ccc(S(N)(=O)=O)cc1 (configuration not stated) | -0.8 | -3.3 | · | -27.3 | -4.0 | ·
CCOC(=O)CC1CCCCN1C(=O)c1cc(COc2cccc3cnccc23)on1 (configuration not stated) | 4.2 | -6.6 | · | -34.7 | 50.2* | 71.8*
CCCC(=O)NC(c1ccccc1Cl)c1ccc2cccnc2c1O (configuration not stated) | 14.9 | 1.5 | · | -5.3 | 62.9* | 80.6*
O=C(NC(=S)Nc1ccc(N2CCCCC2)cc1)c1cccs1 | 1.0 | 2.8 | 65.7 | -106.0 | -172.0 | -107.8
O=C(Nc1ccc(N2CCOCC2)c(Cl)c1)c1cccc(F)c1 | 12.6 | 2.6 | -15.5 | -142.9 | -151.5 | -96.3
OCC[C@H]1C[C@@H](O)[C@H](O)[C@@]2(Cc3ccccc3CO2)O1 | -0.8 | -3.3 | · | 14.4 | -5.6 | ·
COc1cccc(-c2noc(-c3cccs3)n2)c1 | -0.1 | 1.8 | 58.5 | -248.6 | -151.6 | -123.0
O=C(N/N=C/c1ccc(Sc2nc3ccccc3s2)c([N+](=O)[O-])c1)c1ccccn1 | -3.4 | -6.3 | · | 6.3 | 68.9* | 21.2
O=C(N/N=C/c1ccc(Cl)c([N+](=O)[O-])c1)c1cnccn1 | 4.1 | 1.6 | -54.5 | -2.4 | 7.8 | ·
CCN(CCCNC(=O)C1CCC(=O)N1Cc1ccc(C)cc1)c1cccc(C)c1 (configuration not stated) | -1.8 | -7.3 | 49.5 | -6.7 | 57.1* | -26.2
Cc1ccccc1OCC(=O)N1N=C(C(F)(F)F)CC1(O)C(C)(C)C (configuration not stated) | -1.1 | -0.4 | 67.6 | 3.0 | -2.3 | ·
CCOC(=O)C(C)Oc1cccc2c(=O)n(CC(=O)NCc3ccc4c(c3)OCO4)ccc12 (configuration not stated) | -1.2 | 7.5 | · | -61.7 | 52.3* | 54.0*
CCCOc1ccc(-c2c(C(=O)N/N=C/c3cccnc3)nnn2-c2nonc2N)cc1 | -1.0 | -2.2 | · | 8.7 | 1.6 | ·
Cc1cc(O)c(-c2cc(C(=O)Nc3cccnc3)[nH]n2)cc1C | 8.7 | 0.7 | -6.7 | -40.9 | -178.1 | -114.0
O=C(c1ccc2c(c1)OCCO2)N1CCN(c2ccc([N+](=O)[O-])cc2)CC1 | -0.2 | -4.8 | -0.9 | 7.2 | 56.2* | -12.2
CC(=O)N1CCc2cc(S(=O)(=O)N3c4ccccc4CC3C)ccc21 (configuration not stated) | -0.4 | 4.1 | 47.2 | -72.5 | 53.3* | 18.1
CCc1ccc(-c2cc(C)no2)cc1S(=O)(=O)N1CCN(c2ccccc2)CC1 | 4.0 | -7.4 | · | -64.7 | 52.6* | 6.8

High-throughput results deposited in PubChem by several laboratories.
